PfGluPho inh: PfG6PD (Plasmodium falciparum) enzyme inhibition; PfGluPho enzyme, NADPH resazurin-diaphorase fluorescence; inhibition, % at 20 µM; 0.78% of 350,000 active; AID 504690;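 active = inhibition reaching at least a set limit at 20 µM in the primary screen, cut at about 59% in these data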;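 note: 0% = DMSO wells with substrate and 100% = DMSO wells lacking glucose-6-phosphate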
M18AAP inhibitor: blocks P. falciparum M18 aspartyl aminopeptidase; inhibition, % at 7.35 µM; 1.2% of 290,000 active; recombinant PfM18AAP, H-Glu-NHMec fluorogenic cleavage;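 active = inhibition above the campaign mean inhibition over all tested compounds plus 3 SD, cut at about 28% in these data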;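 note: 0% = plate median of test compound wells and 100% = 2 mM ZnCl2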
UBC13 inh: blocks human UBC13 polyubiquitin chain formation. inhibition, % at 20 µM. TR-FRET. 0.47% of 330,000 active. AID 485273. P61088; in the data active = inhibition above about 45%, passing the limit was not always enough
Apaf1 inhib: blocks human Apaf-1 apoptosome activity. reconstituted apoptosome caspase-3 activity, DEVD-Rh110 fluorescence. AID 489030. inhibition, % at 20 µM. 0.71% of 330,000 active; active = inhibition of at least 40% at 20 µM;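 note: plate controls were DMSO wells for no effect and DEVD-CHO caspase inhibitor wells for full effect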
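Medium: Hepes buffer, pH 7.5 / System: biochemical Apaf-1 apoptosome reconstitution / Measured by: Rh110 fluorescence, excitation 480 nm, emission 540 nm / Times: compound with Apaf-1, dATP, procaspase-3 30 min, then 50 min reaction, room temperature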
ZTA DNA inh: ZTA (EBV) inhibition in EBNA-1 counter-screen. AID 2234. ZTA-DNA binding, fluorescence polarization. 0.15% of 320,000 active. inhibition, % at 11 µM. P03206; in the data active = inhibition above about 33%
EBNA-1 inhibitor: blocks EBNA-1 binding to DNA; 0.34% of 300,000 active; AID 1950; inhibition, % at 14.8 µM; EBNA-1 DNA binding, fluorescence polarization; in the data active = inhibition above about 28%
Apaf-1 inh conf2: Apaf-1 inhibition, single-dose confirmed | shares compounds with Apaf1 inhib | reconstituted apoptosome, caspase-3 DEVD-Rh110 fluorescence | inhibition, % at 20 µM | 25% of 1,800 active;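 active = mean inhibition of at least 40% at 20 µM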;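 note: plate controls were DMSO wells for no effect and DEVD-CHO caspase inhibitor control wells for full effect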
Rh110 interf inh: interferes with Rh110 fluorescence, flagging false Apaf-1 inhibitors | shares compounds with Apaf1 inhib | Rh110 fluorescence interference, quenched caspase reaction | activation (fluorescence interference), % at 20 µM | 1,800 tested, under 10 active | AID 504615;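 active = signal rise of 40% or more at 20 µM, treated as a fluorescence artifact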
Apaf1 inh interf: counter-screen for Apaf-1 inhibitors: fluorescence interference, dose response. fluorescence interference counterscreen, Apaf-1 assay format. shares compounds with Apaf1 inhib. 460 tested, under 10 active. AID 588538. IC50, µM; call rule not given here
* = called active by the depositor; nt = not tested or not shown. Sampled rows, rich in hits. Any-hit rate of the full collection: about 2.9%.

SMILES | PfGluPho inh | M18AAP inhibitor | UBC13 inh | Apaf1 inhib | ZTA DNA inh | EBNA-1 inhibitor | Apaf-1 inh conf2 | Rh110 interf inh | others
Cc1ccc(/C=C/c2onc(C)c2S(=O)(=O)N2CCC(C(=O)N3CCN(C)CC3)CC2)cc1 | -17 | 3 | 11 | 45* | 8 | -5 | 15 | 11
COc1ccccc1-n1c(N)c(C(=O)NCC2CCCO2)c2nc3ccccc3nc21 (stereo unspecified) | 21 | 17 | 0 | 69* | 14 | 4 | 15 | 7
COc1cc(CNCc2ccc(OC)cc2OC)cc(OC)c1 | -7 | 10 | -12 | 14 | 11 | 10 | nt | nt
CC1CCCC(C)N1C(=O)COC(=O)CNC(=O)c1ccccc1F (stereo unspecified) | 6 | nt | -12 | 6 | -2 | nt | nt | nt
CCc1ccc(/C=C2\SC(=S)N(CCCC(=O)NCCCN3CCOCC3)C2=O)cc1 | 15 | nt | nt | nt | nt | nt | nt | nt
O=C1CN(C(=O)/C=C/c2ccc(Br)cc2)CCN1 | 3 | -4 | nt | nt | nt | nt | nt | nt
N#CC(c1nc2ccccc2nc1N1CCCC1)S(=O)(=O)c1ccccc1 (stereo unspecified) | 29 | 5 | -26 | 64* | 2 | 3 | 13 | 3
CC(=O)N(/N=C1\Sc2ccccc2C1=O)c1ccc(C)cc1C | 18 | 1 | -31 | 43* | 11 | -4 | 25 | 4
COc1cccc(NC(=O)c2ccc(C(=O)c3ccccc3)o2)c1 | 22 | 1 | -9 | -5 | 9 | -16 | nt | nt
Cc1ccc(S(=O)(=O)N(C)Cc2ccc(C(=O)N/N=C3\CCCC(=O)C3)cc2)cc1 | 19 | 12 | 1 | 2 | 10 | -6 | nt | nt
CCC(=O)Nc1c(S(=O)(=O)c2ccc(C)cc2)c2nc3ccccc3nc2n1C(C)c1ccccc1 (stereo unspecified) | 7 | 0 | -6 | 44* | -10 | 1 | 15 | 4
Cc1cccc(N2CCN(Cc3cc(=O)n4ccsc4n3)CC2)c1C | 16 | 3 | 7 | 4 | 3 | 4 | nt | nt
CC(=O)NC1N=C(C)N(c2ccccc2)C1=O (stereo unspecified) | 47 | 22 | -38 | 70* | 0 | -1 | 9 | -3
Oc1ccc(-n2cccc2/C=N/n2cnnc2)cc1 | -8 | 1 | 1 | -5 | 12 | 6 | nt | nt
CCc1noc(C)c1C(=O)N1CCN(S(=O)(=O)c2c(C)cc(C)cc2C)CC1 | 4 | nt | 35 | 57* | -10 | nt | 39 | 5
COc1cc(C)nc(NS(=O)(=O)c2ccccc2)n1 | 13 | 2 | 2 | -8 | 2 | -12 | nt | nt
Cc1cc(C)c(C#N)c(SCC(=O)Nc2nonc2N)n1 | 5 | 12 | 5 | 64* | -19 | 2 | 12 | 14
CCOC(=O)C1CCN(S(=O)(=O)c2ccc3c4c2CC(=O)N4CC(C)S3)CC1 (stereo unspecified) | -24 | 5 | -23 | 44* | 0 | -4 | 39 | 18
NC(=S)N/N=C/c1ccc(-c2ccccc2)o1 | 14 | 7 | 8 | 13 | 7 | 15 | nt | nt
Cc1[nH]n(-c2ccccc2)c(=O)c1C(c1cccc([N+](=O)[O-])c1)c1c(C)[nH]n(-c2ccccc2)c1=O | -23 | 25 | -30 | 64* | 2 | 4 | 31 | 6
NC(N)=NS(=O)(=O)c1ccc(NC(=S)NC(=O)c2sc3ccccc3c2Cl)cc1 | 2 | 2 | -24 | -4 | 11 | -3 | nt | nt
COCCCNC(=O)c1c(N)n(-c2cccc(S(N)(=O)=O)c2)c2nc3ccccc3nc12 | 11 | 23 | 4 | 43* | 6 | -18 | 28 | 1
COc1cccc(-c2sc3cc(OC)c(OC)cc3c2-c2ccc(OCCN3CCCCC3)cc2)c1 | 29 | nt | nt | 66* | nt | nt | 10 | 15
O=C(N/N=C/c1cc(Cl)ccc1O)c1ccc(Br)cc1 | -15 | -5 | nt | nt | 0 | -11 | nt | nt
CC(C)(C)c1cc(C(=O)N2CCc3ccccc3C2)ccn1 | -4 | 0 | 9 | 0 | -5 | 1 | nt | nt
SMILES | PfGluPho inh | M18AAP inhibitor | UBC13 inh | Apaf1 inhib | ZTA DNA inh | EBNA-1 inhibitor | Apaf-1 inh conf2 | Rh110 interf inh | others
Cc1[nH]n(-c2ccccc2)c(=O)c1C(c1cccc([N+](=O)[O-])c1O)c1c(C)[nH]n(-c2ccccc2)c1=O | -46 | 10 | -60 | 88* | -15 | 0 | 27 | 4
CCCCn1c(N)c(N(CC)C(=O)C2CCC2)c(=O)[nH]c1=O | 8 | nt | -15 | 0 | -8 | nt | nt | nt
Cn1c(=O)c(C(=O)COC(=O)c2cc(-c3ccco3)nc3ccccc23)c(N)n(Cc2ccccc2)c1=O | nt | -5 | -31 | -1 | 11 | 15 | nt | nt
CN(C)c1cccc2c1c(NC(=O)Nc1ccc(F)cc1F)nn2C | 34 | -3 | -5 | -4 | 7 | 5 | nt | nt
N#C/C(=C/c1cn(-c2ccccc2)nc1-c1cccc(OCc2ccc(F)cc2)c1)C(=O)NCCCn1ccnc1 | 17 | 3 | -14 | 44* | -6 | 5 | 26 | 9
COc1cccc(C(C[N+](=O)[O-])c2c(C)[nH]n(-c3ccccc3)c2=O)c1 (stereo unspecified) | -11 | 39* | -23 | 97* | -1 | -2 | 16 | -7
Cc1ccc(S(=O)(=O)Nc2c(C)nc3nc(C)[nH]n3c2=O)cc1 | -12 | -17 | -8 | 6 | -5 | -11 | nt | nt
CCN1CCN(c2ccc(NC(=O)c3cc4ccccc4cc3OC)cc2C)CC1 | 3 | nt | 38 | 51* | 18 | nt | 17 | 10
Cc1c(C(=O)NN2CCOCC2)oc2ccccc12 | -1 | 0 | 13 | 0 | -3 | -2 | nt | nt
Cc1ccccc1N1CN(Cc2ccco2)CNC1=S | -9 | -5 | 6 | -8 | -6 | -12 | nt | nt
O=C(Cc1ccc(F)cc1)N1CCOCC1 | -11 | 0 | 13 | 0 | -7 | -3 | nt | nt
O=[N+]([O-])c1ccccc1CNC(Cc1ccccc1)c1ccccc1 (stereo unspecified) | 17 | -15 | -8 | 4 | 5 | 5 | nt | nt
COC(=O)c1ccc2c(=O)n(CCCCCC(=O)N3CCN(c4ccccc4)CC3)c(=O)[nH]c2c1 | 4 | -10 | 0 | 47* | 17 | -8 | 12 | 4
CC1CCC(=O)N(CCOc2ccccc2)CC1 (stereo unspecified) | -3 | -19 | 0 | -3 | -2 | 0 | nt | nt
C[C@@H]1CCCCO[C@H](CN(C)C(=O)Cc2ccccc2)[C@@H](C)CN([C@H](C)CO)C(=O)c2cc(NC(=O)Nc3ccccc3)ccc2O1 | 2 | nt | nt | nt | nt | nt | nt | nt
Cc1ccc(NC(=O)COc2ccc(Br)cn2)cc1 | -22 | 0 | -4 | 4 | -22 | -13 | nt | nt
COc1ccccc1-c1sc2ccccc2c1-c1ccc(OCCN2CCCCC2)cc1 | 20 | nt | nt | 62* | nt | nt | 10 | 10

Screening data: PubChem, several laboratories
